{"source": "ChEMBL document CHEMBL1828498", "about": "“Identification and characterization of a novel integrin-linked kinase inhibitor” (J Med Chem, 2011)", "key": {"[1]": {"biological_target": "Cyclin-dependent kinase 1/cyclin B1 (Homo sapiens) (UniProt P06493+P14635)", "sequence (P06493 whole entry, looked up)": "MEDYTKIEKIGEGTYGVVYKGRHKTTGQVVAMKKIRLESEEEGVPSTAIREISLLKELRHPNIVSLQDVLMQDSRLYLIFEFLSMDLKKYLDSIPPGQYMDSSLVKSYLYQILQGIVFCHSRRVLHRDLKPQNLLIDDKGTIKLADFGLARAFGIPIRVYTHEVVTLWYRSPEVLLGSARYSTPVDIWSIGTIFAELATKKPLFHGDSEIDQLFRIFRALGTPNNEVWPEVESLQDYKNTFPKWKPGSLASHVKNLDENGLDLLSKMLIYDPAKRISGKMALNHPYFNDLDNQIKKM", "sequence (P14635 whole entry, looked up)": "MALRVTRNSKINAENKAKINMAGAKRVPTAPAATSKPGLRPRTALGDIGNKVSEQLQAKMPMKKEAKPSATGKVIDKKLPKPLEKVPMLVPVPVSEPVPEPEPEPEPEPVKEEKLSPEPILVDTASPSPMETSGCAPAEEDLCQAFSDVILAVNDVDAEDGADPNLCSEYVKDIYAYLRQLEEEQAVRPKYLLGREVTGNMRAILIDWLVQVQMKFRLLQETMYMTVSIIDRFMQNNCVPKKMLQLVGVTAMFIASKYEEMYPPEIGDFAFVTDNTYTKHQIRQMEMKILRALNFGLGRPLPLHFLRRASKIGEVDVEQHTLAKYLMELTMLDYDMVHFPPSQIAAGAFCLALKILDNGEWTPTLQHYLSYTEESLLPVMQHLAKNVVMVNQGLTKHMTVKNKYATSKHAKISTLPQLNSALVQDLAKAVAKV", "assay": "Inhibition of CDK1/cyclin B at 5 uM assessed as remaining activity", "type": "protein-complex assay", "procedure,_shortened": "(§1)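 Panel of 20 recombinant kinases, profiled by a commercial vendor.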"}, "HMEC": {"system": "HMEC", "assay": "Antiproliferative activity against human HMEC cells at 1 to 5 uM by MTT assay", "type": "cell-based", "procedure,_shortened": "(§2)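 Cancer lines seeded 5000/well and nonmalignant PrEC/MEC 8000/well in 10% FBS, 24 h before treatment. Compound exposure 24 h in 5% FBS medium, 0.1% final DMSO. MTT (0.25 mg/mL) for 1 h at 37°C, dye solubilized in DMSO, absorbance read at 570 nm. Mean ± SD, n = 6.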"}, "PC-3 [2]": {"system": "PC-3", "assay": "Suppression of tumor growth in human PC3 cells xenografted in nude mouse at 50 mg/kg/day, po administered for 35 days relative to control", "type": "functional", "procedure,_shortened": "(§3)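 Male NCr athymic nude mice, s.c. 0.5 × 10^6 PC-3 cells in 50% Matrigel; established tumors randomized (n=6) to daily oral gavage in 0.5% methylcellulose/0.1% Tween 80 in water, 10 μL/g, 35 days; weekly caliper volume = width² × length × 0.52; mean ± SEM, ANOVA or t-test.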"}, "Scaffold protein ILK": {"biological_target": "Scaffold protein ILK (Homo sapiens, UniProt Q13418)", "assay": "(§4) Inhibition of human ILK activity assessed myelin basic protein phosphorylation by radiometric kinase assay in the presence of [gamma 32P]ATP", "procedure,_shortened": "(§5)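 ILK immunoprecipitated from EGF-pretreated (100 ng/mL, 2 h) PC-3 lysates with protein A/G agarose; reaction in 25 μL with 5 μg MBP and 2.5 μCi [γ-32P]ATP, 30°C for 25 min; SDS-PAGE, autoradiography, densitometry versus DMSO control; mean ± SD, n = 3.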"}, "[3]": {"biological_target": "T1, Scaffold protein ILK (Homo sapiens) (UniProt Q13418)", "T1 sequence (whole entry)": "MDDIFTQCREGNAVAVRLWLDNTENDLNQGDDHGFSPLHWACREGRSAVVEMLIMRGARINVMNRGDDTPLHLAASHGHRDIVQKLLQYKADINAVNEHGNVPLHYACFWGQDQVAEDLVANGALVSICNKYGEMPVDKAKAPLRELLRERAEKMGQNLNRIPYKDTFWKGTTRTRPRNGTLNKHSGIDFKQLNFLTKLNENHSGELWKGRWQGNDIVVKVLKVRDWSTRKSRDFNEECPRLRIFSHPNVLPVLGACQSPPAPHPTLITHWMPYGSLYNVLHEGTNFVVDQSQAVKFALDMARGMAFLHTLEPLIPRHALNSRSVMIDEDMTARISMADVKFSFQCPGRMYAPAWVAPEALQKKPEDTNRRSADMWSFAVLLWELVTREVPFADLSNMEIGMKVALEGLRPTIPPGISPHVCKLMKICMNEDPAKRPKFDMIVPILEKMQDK", "assay": "as §4", "procedure,_shortened": "as §5"}, "PC-3 [4]": {"system": "PC-3", "assay": "Reduction in YB-1 concentration in human PC3 cells expressing constitutively active ILK after 24 hrs by Western blot analysis", "type": "functional, cell-based", "procedure,_shortened": "(§6)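 PC-3 versus stable PC-3/CA-ILK, or SKBR3 versus transient SKBR3/CA-ILK (electroporation, used 48 h after), treated 24 h in 5% FBS medium; immunoblotting with ECL; representative of three experiments.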"}, "[5]": {"biological_target": "Tyrosine-protein kinase ABL1 (Homo sapiens) (UniProt P00519)", "sequence (P00519 whole entry)": "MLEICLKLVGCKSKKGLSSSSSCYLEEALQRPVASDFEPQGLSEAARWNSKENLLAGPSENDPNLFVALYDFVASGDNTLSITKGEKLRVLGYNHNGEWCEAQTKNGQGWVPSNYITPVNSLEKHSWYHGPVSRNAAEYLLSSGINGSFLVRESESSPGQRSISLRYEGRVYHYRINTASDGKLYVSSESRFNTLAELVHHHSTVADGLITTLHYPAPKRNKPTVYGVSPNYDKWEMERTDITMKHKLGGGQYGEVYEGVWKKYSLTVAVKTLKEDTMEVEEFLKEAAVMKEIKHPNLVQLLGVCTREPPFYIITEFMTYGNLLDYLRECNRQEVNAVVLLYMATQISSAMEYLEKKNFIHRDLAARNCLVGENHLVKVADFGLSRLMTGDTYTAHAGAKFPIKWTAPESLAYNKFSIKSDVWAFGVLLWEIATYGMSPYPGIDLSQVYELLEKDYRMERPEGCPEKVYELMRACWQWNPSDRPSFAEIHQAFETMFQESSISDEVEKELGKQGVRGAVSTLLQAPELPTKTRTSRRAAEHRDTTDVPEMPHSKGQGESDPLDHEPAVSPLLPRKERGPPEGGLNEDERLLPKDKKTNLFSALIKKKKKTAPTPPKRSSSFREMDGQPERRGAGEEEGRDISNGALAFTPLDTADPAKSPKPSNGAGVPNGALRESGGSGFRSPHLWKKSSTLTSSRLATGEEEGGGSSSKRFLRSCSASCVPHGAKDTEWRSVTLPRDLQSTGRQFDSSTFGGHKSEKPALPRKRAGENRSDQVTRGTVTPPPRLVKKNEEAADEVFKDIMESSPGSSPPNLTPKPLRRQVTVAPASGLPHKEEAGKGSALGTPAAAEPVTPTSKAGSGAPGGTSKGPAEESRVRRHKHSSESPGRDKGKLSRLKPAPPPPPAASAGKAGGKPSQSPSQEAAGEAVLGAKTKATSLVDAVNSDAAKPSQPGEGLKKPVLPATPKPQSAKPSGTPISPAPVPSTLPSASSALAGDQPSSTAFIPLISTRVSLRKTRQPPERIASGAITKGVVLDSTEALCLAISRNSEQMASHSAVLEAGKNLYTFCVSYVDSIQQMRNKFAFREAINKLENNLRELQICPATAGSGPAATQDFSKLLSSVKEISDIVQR", "assay": "Inhibition of Abl kinase at 5 uM assessed as remaining activity", "procedure,_shortened": "as §1"}, "Mus musculus [6]": {"system": "Mus musculus", "assay": "Toxicity in nude mouse assessed as weight loss at 50 mg/kg, po administered for 35 days", "type": "organism-based", "set-up": "dose 50 mg/kg, route oral", "details": "in vivo, 840 h", "procedure,_shortened": "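Male NCr nude mice bearing s.c. PC-3 tumors, dosed once daily by oral gavage in 0.5% methylcellulose/0.1% Tween 80 vehicle, 10 μL/g, for 35 days; body weight recorded weekly.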"}, "PC-3 [7]": {"system": "PC-3", "assay": "Induction of apoptosis in human PC3 cells assessed as late apoptotic cells at 1 uM by annexin V/PI staining (reference value: 9.8%)", "type": "functional"}, "PC-3 [8]": {"system": "PC-3", "assay": "Suppression of tumor growth in human PC3 cells xenografted in nude mouse at 25 mg/kg/day, po administered for 35 days relative to control", "type": "functional", "procedure,_shortened": "as §3"}, "PC-3 [9]": {"system": "PC-3", "assay": "Induction of apoptosis in human PC3 cells assessed as late apoptotic cells at 3 uM by annexin V/PI staining (reference value: 9.8%)", "type": "functional"}, "[10]": {"biological_target": "Serine/threonine-protein kinase mTOR (Homo sapiens) (UniProt P42345)", "assay": "Inhibition of mTOR at 5 uM assessed as remaining activity"}, "SK-BR-3": {"system": "SK-BR-3", "assay": "Reduction in EGFR concentration in human SKBR3 cells after 24 hrs by Western blot analysis", "type": "functional, cell-based", "procedure,_shortened": "as §6"}, "[11]": {"biological_target": "Mast/stem cell growth factor receptor Kit (Homo sapiens) (UniProt P10721)", "sequence (P10721 whole entry)": "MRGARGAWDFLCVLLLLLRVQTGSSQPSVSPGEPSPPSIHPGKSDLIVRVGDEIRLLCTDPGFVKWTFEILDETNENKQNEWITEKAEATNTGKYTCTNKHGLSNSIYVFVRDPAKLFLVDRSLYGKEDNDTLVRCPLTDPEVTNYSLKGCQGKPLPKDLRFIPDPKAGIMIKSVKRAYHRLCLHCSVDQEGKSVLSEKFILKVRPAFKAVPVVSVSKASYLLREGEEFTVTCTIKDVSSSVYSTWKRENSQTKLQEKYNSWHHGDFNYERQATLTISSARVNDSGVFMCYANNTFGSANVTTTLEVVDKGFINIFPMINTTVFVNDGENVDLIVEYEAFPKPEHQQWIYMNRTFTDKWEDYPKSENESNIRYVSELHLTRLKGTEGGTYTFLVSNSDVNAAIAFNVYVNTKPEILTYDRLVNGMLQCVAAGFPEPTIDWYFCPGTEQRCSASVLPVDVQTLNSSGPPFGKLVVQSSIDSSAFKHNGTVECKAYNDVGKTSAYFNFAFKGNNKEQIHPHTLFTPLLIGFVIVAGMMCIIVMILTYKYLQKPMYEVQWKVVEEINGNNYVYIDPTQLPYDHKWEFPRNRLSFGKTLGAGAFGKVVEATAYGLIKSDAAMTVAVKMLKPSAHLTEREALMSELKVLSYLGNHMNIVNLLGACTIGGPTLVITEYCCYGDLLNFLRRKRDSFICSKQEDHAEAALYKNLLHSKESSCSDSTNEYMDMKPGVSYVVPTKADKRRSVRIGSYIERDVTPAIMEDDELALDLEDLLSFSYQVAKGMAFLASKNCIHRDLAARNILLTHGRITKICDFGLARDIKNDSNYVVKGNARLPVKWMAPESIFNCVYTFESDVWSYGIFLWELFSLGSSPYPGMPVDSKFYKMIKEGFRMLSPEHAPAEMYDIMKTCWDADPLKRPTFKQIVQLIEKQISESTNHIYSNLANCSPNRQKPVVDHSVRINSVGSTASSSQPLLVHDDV", "assay": "Inhibition of cKit at 5 uM assessed as remaining activity"}, "PC-3 [12]": {"system": "PC-3", "assay": "Induction of apoptosis in human PC3 cells assessed as early apoptotic cells at 2 uM by annexin V/PI staining (reference value: 5.6%)", "type": "functional"}, "PC-3 [13]": {"system": "PC-3", "assay": "Antiproliferative activity against human PC3 cells assessed as suppression of cell viability by MTT assay", "type": "functional, cell-based", "procedure,_shortened": "as §2"}, "[14]": {"system": "3-phosphoinositide dependent protein kinase-2, PDK2", "assay": "Inhibition of PDK2 in human PC3 cells assessed as Akt Ser-473 dephosphorylation by Western blot analysis", "type": "functional, cell-based", "details": "PC-3", "procedure,_shortened": "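Cells exposed 24 h in 5% FBS medium, final DMSO 0.1%; lysed in 1% SDS/10 mM EDTA/50 mM Tris pH 8.1, equal protein on SDS-PAGE, nitrocellulose, primary antibody 1:1000 at 4°C for 2 h, HRP secondary 1:5000, ECL detection; blots representative of three independent experiments.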"}, "[15]": {"biological_target": "Epidermal growth factor receptor (Homo sapiens) (UniProt P00533)", "sequence (P00533 whole entry)": "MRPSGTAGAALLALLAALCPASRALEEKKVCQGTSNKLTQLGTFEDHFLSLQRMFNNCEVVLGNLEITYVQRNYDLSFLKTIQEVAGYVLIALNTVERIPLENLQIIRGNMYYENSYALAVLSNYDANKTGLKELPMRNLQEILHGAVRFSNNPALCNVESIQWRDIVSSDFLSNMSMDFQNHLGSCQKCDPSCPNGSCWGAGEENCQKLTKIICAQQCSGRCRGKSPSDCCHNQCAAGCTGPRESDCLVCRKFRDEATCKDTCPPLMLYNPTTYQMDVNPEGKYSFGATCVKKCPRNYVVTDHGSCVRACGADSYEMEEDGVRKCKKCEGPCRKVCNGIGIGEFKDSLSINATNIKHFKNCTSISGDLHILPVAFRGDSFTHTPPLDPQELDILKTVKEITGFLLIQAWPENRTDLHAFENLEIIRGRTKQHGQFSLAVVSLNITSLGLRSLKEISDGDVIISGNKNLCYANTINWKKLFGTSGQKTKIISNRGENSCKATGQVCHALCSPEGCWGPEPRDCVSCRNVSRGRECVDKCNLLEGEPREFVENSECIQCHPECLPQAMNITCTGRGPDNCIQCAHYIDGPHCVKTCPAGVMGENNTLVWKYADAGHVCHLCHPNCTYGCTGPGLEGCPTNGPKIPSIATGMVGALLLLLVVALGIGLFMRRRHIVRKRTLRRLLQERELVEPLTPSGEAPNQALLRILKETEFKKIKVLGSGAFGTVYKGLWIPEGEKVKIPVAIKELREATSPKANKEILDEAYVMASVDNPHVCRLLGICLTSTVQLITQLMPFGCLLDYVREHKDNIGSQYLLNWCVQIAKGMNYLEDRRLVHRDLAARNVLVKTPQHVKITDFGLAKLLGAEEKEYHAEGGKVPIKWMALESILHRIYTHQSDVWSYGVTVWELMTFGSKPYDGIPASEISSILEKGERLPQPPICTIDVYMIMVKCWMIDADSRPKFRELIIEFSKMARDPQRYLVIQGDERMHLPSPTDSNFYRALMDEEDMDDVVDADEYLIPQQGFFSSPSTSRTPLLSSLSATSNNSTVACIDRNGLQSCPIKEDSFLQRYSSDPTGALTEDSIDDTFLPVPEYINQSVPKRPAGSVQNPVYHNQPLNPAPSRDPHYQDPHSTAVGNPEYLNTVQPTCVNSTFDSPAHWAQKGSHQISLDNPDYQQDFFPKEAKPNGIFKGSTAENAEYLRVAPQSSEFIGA", "assay": "Inhibition of EGFR at 5 uM assessed as remaining activity", "procedure,_shortened": "as §1"}, "Mus musculus [16]": {"system": "Mus musculus", "assay": "Inhibition of phosphorylation of Ser-437-Akt in human PC3 cells xenografted nude mouse tumor lysate at 25 mg/kg, po administered for 35 days by Western blot analysis", "type": "functional, organism-based", "set-up": "dose 25 mg/kg", "details": "Neoplasm, PC-3", "procedure,_shortened": "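Tumors harvested at terminal sacrifice after 35 days of daily oral dosing, snap-frozen and stored at -80°C; lysates immunoblotted, three representative tumors per group.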"}, "[17]": {"biological_target": "T1, Scaffold protein ILK (Homo sapiens)", "assay": "Inhibition of ILK in human MDA-MB-231 cells assessed as decrease in MLC phosphorylation by Western blot analysis", "type": "cell-based", "procedure,_shortened": "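PC-3 and MDA-MB-231 cells exposed 24 h in 5% FBS medium across a concentration series. Phospho-GSK3β (Ser9) and phospho-MLC (Thr18/Ser19) detected by immunoblot: SDS lysis, primary 1:1000 at 4°C for 2 h, HRP secondary, ECL. Representative of three experiments.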"}, "[18]": {"biological_target": "T1, Scaffold protein ILK (Homo sapiens)", "assay": "Inhibition of ILK in human PC3 cells expressing constitutively active ILK assessed as decrease in phosphorylated ERK1/2 concentration by Western blot analysis", "type": "cell-based", "details": "PC-3", "procedure,_shortened": "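Stable PC-3 clones expressing GFP-CA-ILK (G418 250 μg/mL selection, GFP sorting) treated 24 h in 5% FBS medium. Phospho-ERK1/2 and phospho-p38 detected by immunoblot with ECL. Representative of three experiments.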"}, "MCF7": {"system": "MCF7", "assay": "Antiproliferative activity against human MCF7 cells assessed as suppression of cell viability by MTT assay", "type": "functional, cell-based", "procedure,_shortened": "as §2"}}, "note": "pIC50: −log10 of the molar value. Active and inactive are the calls of the source. The calls are words filed in the database; no cut-off is given here.", "data": [{"molecule": "CNC(=O)CCc1cc(-c2ccc(-c3ccc(C(F)(F)F)cc3)cc2)n(-c2ccc(N3CCNCC3)cc2)n1", "values": [{"measurement": "Activity", "setting": "[1]", "value": 73, "unit": "%"}, {"measurement": "inhibition (INH)", "setting": "HMEC", "value": "Not Active"}, {"measurement": "Activity", "setting": "PC-3 [2]", "value": 62, "unit": "%"}, {"measurement": "pIC50", "setting": "Scaffold protein ILK", "value": 6.22}, {"measurement": "inhibition", "setting": "[3]", "value": "Dose-dependent effect"}, {"measurement": "Activity", "setting": "PC-3 [4]", "value": "inactive"}, {"measurement": "Activity", "setting": "[5]", "value": 73, "unit": "%"}, {"measurement": "Activity", "setting": "Mus musculus [6]", "value": "Non-toxic"}, {"measurement": "Activity", "setting": "PC-3 [7]", "value": 10.1, "unit": "%"}, {"measurement": "Activity", "setting": "PC-3 [8]", "value": 48, "unit": "%"}, {"measurement": "Activity", "setting": "PC-3 [9]", "value": 14.9, "unit": "%"}, {"measurement": "Activity", "setting": "[10]", "value": 122, "unit": "%"}, {"measurement": "Activity", "setting": "SK-BR-3", "value": "Dose-dependent effect"}, {"measurement": "Activity", "setting": "[11]", "value": 100, "unit": "%"}, {"measurement": "Activity", "setting": "PC-3 [12]", "value": 7.1, "unit": "%"}, {"measurement": "pIC50", "setting": "PC-3 [13]", "value": 5.70}, {"measurement": "inhibition", "setting": "[14]", "value": "Dose-dependent effect"}, {"measurement": "Activity", "setting": "[15]", "value": 103, "unit": "%"}, {"measurement": "Activity", "setting": "Mus musculus [16]", "value": "Dose-dependent effect"}, {"measurement": "inhibition", "setting": "[17]", "value": "Active"}, {"measurement": "inhibition", "setting": "[18]", "value": "inactive"}, {"measurement": "pIC50", "setting": "MCF7", "value": 5.60}]}]}
